Measured values taken from ChEMBL document CHEMBL4715736, “Identification of anticancer agents based on the thieno[2,3-b]pyridine and 1H-pyrazole molecular scaffolds” (2016).

Columns and labels:
Format in all cases: functional
[1] = system: NCI-H322M; experiment: Growth inhibition of human NCI-H322M cells assessed as cell growth at 100 uM incubated for 48 hrs by sulforhodamine B assay relative to control; conditions: read-out: Activity
[2] = system: SK-MEL-28; experiment: Growth inhibition of human SK-MEL-28 cells assessed as cell growth at 1 uM incubated for 48 hrs by sulforhodamine B assay relative to control; conditions: read-out: Activity
[3] = system: TK-10; experiment: Growth inhibition of human TK-10 cells assessed as cell growth at 1 uM incubated for 48 hrs by sulforhodamine B assay relative to control; conditions: read-out: Activity
[4] = system: DU-145; experiment: Growth inhibition of human DU-145 cells assessed as cell growth at 0.01 uM incubated for 48 hrs by sulforhodamine B assay relative to control; conditions: read-out: Activity
Summary of the method: (§1)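 NCI Developmental Therapeutics Program NCI60 panel. Compounds that were active in the 10 µM one-dose screen went on to dose–response testing. Growth at each concentration is expressed relative to untreated control (100%). GI50 (concentration giving 50% of maximal inhibition of proliferation) and TGI (concentration giving total growth inhibition) were derived from the curves.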

[5] = system: SK-OV-3; experiment: Growth inhibition of human SK-OV-3 cells assessed as cell growth at 0.01 uM incubated for 48 hrs by sulforhodamine B assay relative to control; conditions: read-out: Activity
[6] = system: A549; experiment: Growth inhibition of human A549/ATCC cells assessed as cell growth at 0.1 uM incubated for 48 hrs by sulforhodamine B assay relative to control; conditions: read-out: Activity; summary of the method: as §1
[7] = system: KM12; experiment: Growth inhibition of human KM12 cells assessed as cell growth at 0.01 uM incubated for 48 hrs by sulforhodamine B assay relative to control; conditions: read-out: Activity
[8] = system: NCI-H522; experiment: Growth inhibition of human NCI-H522 cells assessed as cell growth at 100 uM incubated for 48 hrs by sulforhodamine B assay relative to control; conditions: read-out: Activity
[9] = system: UO-31; experiment: Growth inhibition of human UO-31 cells incubated for 48 hrs by sulforhodamine B assay; conditions: for CC50: read-out: LC50 (the source's name)
Summary of the method: (§2)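 NCI DTP 60-line human tumour panel. Dose-response curves were run only for ligands active in the initial 10 µM screen. GI50 (concentration giving 50% of maximal inhibition of proliferation) and TGI (concentration giving total growth inhibition) were derived from these curves.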

[10] = system: PC-3; experiment: Growth inhibition of human PC-3 cells incubated for 48 hrs by sulforhodamine B assay; summary of the method: as §2
[11] = system: A549; experiment: Growth inhibition of human A549/ATCC cells assessed as cell growth at 1 uM incubated for 48 hrs by sulforhodamine B assay relative to control; conditions: read-out: Activity; summary of the method: as §1
[12] = system: COLO 205; experiment: Growth inhibition of human COLO 205 cells incubated for 48 hrs by sulforhodamine B assay; summary of the method: as §1
[13] = system: K562; experiment: Growth inhibition of human K562 cells incubated for 48 hrs by sulforhodamine B assay
Summary of the method: (§3)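 NCI60 panel at the NCI Developmental Therapeutics Program. Only compounds active in the 10 µM screen went to dose-response testing. GI50, the concentration giving 50% of maximal inhibition of proliferation, and TGI, the concentration giving total growth inhibition, were derived from the dose-response curves.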

[14] = system: UO-31; experiment: Growth inhibition of human UO-31 cells assessed as cell growth at 1 uM incubated for 48 hrs by sulforhodamine B assay relative to control; conditions: read-out: Activity
[15] = system: A498; experiment: Growth inhibition of human A498 cells assessed as cell growth at 0.01 uM incubated for 48 hrs by sulforhodamine B assay relative to control; conditions: read-out: Activity; summary of the method: as §1
[16] = system: MDA-MB-231; experiment: Growth inhibition of human MDA-MB-231 cells assessed as cell growth at 100 uM incubated for 48 hrs by sulforhodamine B assay relative to control; conditions: read-out: Activity
[17] = system: HCC 2998; experiment: Growth inhibition of human HCC 2998 cells assessed as cell growth at 1 uM incubated for 48 hrs by sulforhodamine B assay relative to control; conditions: read-out: Activity; summary of the method: as §1
[18] = system: SK-OV-3; experiment: Growth inhibition of human SK-OV-3 cells assessed as cell growth at 0.1 uM incubated for 48 hrs by sulforhodamine B assay relative to control; conditions: read-out: Activity
[19] = system: KM12; experiment: Growth inhibition of human KM12 cells incubated for 48 hrs by sulforhodamine B assay; summary of the method: as §3
[20] = system: HCC 2998; experiment: Growth inhibition of human HCC 2998 cells assessed as cell growth at 100 uM incubated for 48 hrs by sulforhodamine B assay relative to control; conditions: read-out: Activity; summary of the method: as §1
[21] = system: SF-539; experiment: Growth inhibition of human SF-539 cells assessed as cell growth at 0.1 uM incubated for 48 hrs by sulforhodamine B assay relative to control; conditions: read-out: Activity
[22] = system: A498; experiment: Growth inhibition of human A498 cells assessed as cell growth at 1 uM incubated for 48 hrs by sulforhodamine B assay relative to control; conditions: read-out: Activity; summary of the method: as §1
[23] = system: U-251; experiment: Growth inhibition of human U-251 cells assessed as cell growth at 100 uM incubated for 48 hrs by sulforhodamine B assay relative to control; conditions: read-out: Activity
[24] = system: K562; experiment: Growth inhibition of human K562 cells assessed as cell growth at 0.01 uM incubated for 48 hrs by sulforhodamine B assay relative to control; conditions: read-out: Activity
[25] = system: MDA-MB-468; experiment: Growth inhibition of human MDA-MB-468 cells incubated for 48 hrs by sulforhodamine B assay; conditions: for CC50: read-out: LC50 (the source's name); summary of the method: as §3
[26] = system: 786-0; experiment: Growth inhibition of human 786-0 cells incubated for 48 hrs by sulforhodamine B assay; conditions: for CC50: read-out: LC50 (the source's name); summary of the method: as §1
[27] = system: M14; experiment: Growth inhibition of human M14 cells assessed as cell growth at 0.1 uM incubated for 48 hrs by sulforhodamine B assay relative to control; conditions: read-out: Activity
[28] = system: BT-549; experiment: Growth inhibition of human BT-549 cells assessed as cell growth at 1 uM incubated for 48 hrs by sulforhodamine B assay relative to control; conditions: read-out: Activity
[29] = system: NCI-H460; experiment: Growth inhibition of human NCI-H460 cells assessed as cell growth at 100 uM incubated for 48 hrs by sulforhodamine B assay relative to control; conditions: read-out: Activity
[30] = system: UACC-62; experiment: Growth inhibition of human UACC-62 cells assessed as cell growth at 100 uM incubated for 48 hrs by sulforhodamine B assay relative to control; conditions: read-out: Activity
[31] = system: DU-145; experiment: Growth inhibition of human DU-145 cells incubated for 48 hrs by sulforhodamine B assay; conditions: for CC50: read-out: LC50 (the source's name); summary of the method: as §1
[32] = system: T47D; experiment: Growth inhibition of human T47D cells assessed as cell growth at 0.1 uM incubated for 48 hrs by sulforhodamine B assay relative to control; conditions: read-out: Activity
[33] = system: SK-MEL-5; experiment: Growth inhibition of human SK-MEL-5 cells assessed as cell growth at 0.1 uM incubated for 48 hrs by sulforhodamine B assay relative to control; conditions: read-out: Activity
[34] = system: SR; experiment: Growth inhibition of human SR cells assessed as cell growth at 1 uM incubated for 48 hrs by sulforhodamine B assay relative to control; conditions: read-out: Activity
[35] = system: SR; experiment: Growth inhibition of human SR cells incubated for 48 hrs by sulforhodamine B assay; summary of the method: as §2

`Cc1cccc(NC(=O)c2sc3nc4c(cc3c2N)C(=O)CCC4)c1` showed a growth at 100 µM [1] of -22%, a growth at 1 µM [2] of 47% and a growth at 1 µM [3] of 45%. It also gave a growth at 0.01 µM [4] of 102%, a growth at 0.01 µM [5] of 90% and a growth at 0.1 µM [6] of 78%. For the same compound, the growth at 0.01 µM [7] was 95%, the growth at 100 µM [8] was -27% and the TGI [9] was at least 100 µM. The CC50 [9] was over 100 µM, the GI50 [10] was 0.393 µM and the TGI [10] was at least 100 µM. For the same compound, the CC50 ([10]; read-out: LC50 (the source's name)) was over 100 µM, the growth at 1 µM [11] was 19% and the GI50 [12] was 0.197 µM. It also gave an LC50 (concentration killing 50% of cells) [12] of over 100 µM, a TGI [12] of at least 100 µM and a GI50 [13] of 0.144 µM. The LC50 (concentration killing 50% of cells) [13] was over 100 µM, the TGI [13] was over 100 µM and the growth at 1 µM [14] was 55%. For the same compound, the growth at 0.01 µM [15] was 68%, the growth at 100 µM [16] was 21% and the growth at 1 µM [17] was 28%. For the same compound, the growth at 0.1 µM [18] was 73%, the GI50 [19] was 0.21 µM and the LC50 [19] was over 100 µM. For the same compound, the TGI [19] was over 100 µM, the growth at 100 µM [20] was -23% and the growth at 0.1 µM [21] was 75%. For the same compound, the growth at 1 µM [22] was -11%, the growth at 100 µM [23] was -43% and the growth at 0.01 µM [24] was 97%. It also gave a GI50 [25] of 0.143 µM, a CC50 [25] of over 100 µM and a GI50 [26] of 0.404 µM. For the same compound, the TGI [26] was at least 100 µM, the CC50 [26] was at least 100 µM and the growth at 0.1 µM [27] was 60%. It also gave a growth at 1 µM [28] of 46%, a growth at 100 µM [29] of 7% and a growth at 100 µM [30] of 33%. It also gave a GI50 [31] of 0.285 µM, a TGI [31] of at least 100 µM and a CC50 [31] of at least 100 µM. For the same compound, the growth at 0.1 µM [32] was 78% and the growth at 0.1 µM [33] was 44%.

For `CCc1ccccc1NC(=O)c1sc2nc3c(cc2c1N)C(=O)CCC3`, the growth at 100 µM [1] was 23%, the growth at 1 µM [2] was 49% and the growth at 1 µM [3] was 55%. For the same compound, the growth at 0.01 µM [4] was 105%, the growth at 1 µM [34] was 20% and the growth at 0.01 µM [5] was 104%. For the same compound, the growth at 0.1 µM [6] was 88%, the growth at 0.01 µM [7] was 100% and the growth at 100 µM [8] was 19%. For the same compound, the GI50 [9] was 14.8 µM, the TGI [9] was over 100 µM and the CC50 [9] was over 100 µM. The growth at 1 µM [11] was 39%, the GI50 [12] was 0.252 µM and the LC50 (concentration killing 50% of cells) [12] was over 100 µM. It also gave a TGI [12] of 19.8 µM, a GI50 [13] of 0.203 µM and an LC50 (concentration killing 50% of cells) [13] of over 100 µM. The TGI [13] was over 100 µM, the growth at 1 µM [14] was 50% and the growth at 0.01 µM [15] was 80%. For the same compound, the growth at 100 µM [16] was 4%, the growth at 1 µM [17] was 56% and the growth at 0.1 µM [18] was 103%. For the same compound, the GI50 [19] was 0.402 µM, the LC50 [19] was over 100 µM and the TGI [19] was over 100 µM. The growth at 100 µM [20] was 3%, the growth at 0.1 µM [21] was 93% and the growth at 1 µM [22] was -14%. The growth at 100 µM [23] was -15%, the growth at 0.01 µM [24] was 104% and the GI50 [25] was 0.209 µM. The TGI [25] was 44.7 µM, the CC50 [25] was over 100 µM and the GI50 [26] was 0.578 µM. For the same compound, the TGI [26] was at least 100 µM, the CC50 [26] was over 100 µM and the growth at 0.1 µM [27] was 78%. For the same compound, the GI50 [35] was 0.406 µM, the LC50 [35] was over 100 µM and the TGI [35] was over 100 µM. It also gave a growth at 1 µM [28] of 50%, a growth at 100 µM [29] of 3% and a GI50 [31] of 0.499 µM. For the same compound, the TGI [31] was over 100 µM, the CC50 [31] was over 100 µM and the growth at 0.1 µM [32] was 102%. It also gave a growth at 0.1 µM [33] of 82%.
